Screens: PubChem BioAssay, Broad Institute
ERAP1 inh = blocks human ERAP1 aminopeptidase activity; actives 0.15% (n = 340,000); recombinant ERAP1, Leu-AMC fluorescence, 60 min; Q9NZ08; inhibition, % at 10.7 µM;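 active = mean replicate inhibition of at least 30%, or all replicates individually reaching that 30% level; inactive = mean below 30% and not every replicate reaching it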
SIRT5 inh = sirtuin-5 (human) deacylase inhibition; AID 652115; Purified SirT5, succinyl-peptide AMC, trypsin-coupled fluorescence; Q9NXA8; actives 1.1% (n = 330,000); inhibition, % at 15 µM; in the data active = inhibition above about 15%
Target sequence (Q9NXA8 whole entry, looked up): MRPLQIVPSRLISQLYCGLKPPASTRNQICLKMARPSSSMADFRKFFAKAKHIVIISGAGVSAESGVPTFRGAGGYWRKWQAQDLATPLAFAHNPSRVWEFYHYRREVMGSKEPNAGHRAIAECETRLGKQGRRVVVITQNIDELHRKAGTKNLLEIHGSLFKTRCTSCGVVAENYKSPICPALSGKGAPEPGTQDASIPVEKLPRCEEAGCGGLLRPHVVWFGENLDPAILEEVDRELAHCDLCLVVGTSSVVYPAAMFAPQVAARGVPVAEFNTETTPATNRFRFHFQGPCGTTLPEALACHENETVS
CFTR F508del cor = correctors of CFTR F508del function in bronchial epithelial cells | CFBE cells, YFP halide quenching; stimulated with forskolin plus potentiator P3; % fluorescence drop versus neutral controls | activity (quench increase), % at 7.58 µM | actives 0.36% (n = 350,000);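 active = mean added fluorescence quench of at least 8% versus neutral control, with both replicates also reaching 8%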;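 also: cells transiently co-express mutant CFTR-F508del with the halide-sensitive YFP; corrector assay measuring rescue of mutant channel to the surface after 24 h compound exposure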
Ecoli rRNA inh = selective bacterial rRNA inhibition in E. coli; E. coli WT GFP vs humanized-ribosome RFP mutants, fluorescence, 24 h; active compounds read low; DMSO median 0, no signal -100; GFP signal change (wild-type ribosome), % (test concentration not listed); actives 1.6% (n = 350,000);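 active = significant combined selectivity score with lowered wild-type GFP, culture density cut under 30%, mutant RFP and density less affected; inactive = any of these conditions unmet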
S100A4 inh HTS = inhibitors of human S100A4 binding to myosin IIA peptide; actives 0.14% (n = 360,000); S100A4/TAMRA-MyoIIA peptide fluorescence polarization; P26447; inhibition, % at 10.7 µM;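 active = mean inhibition of at least 70% across replicates, with every replicate also reaching that level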
Target sequence (P26447 whole entry, looked up): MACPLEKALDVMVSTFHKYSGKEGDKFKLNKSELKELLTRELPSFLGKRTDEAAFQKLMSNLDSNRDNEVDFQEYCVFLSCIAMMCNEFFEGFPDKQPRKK
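Material: S100A4 monomer protein / Buffer or medium: 50 mM HEPES pH 7.2, 10 mM CaCl2, 100 mM KCl / Times: 5 min incubation before reading / Benchmarks: neutral control DMSO, positive control TFP / Reagent: labelled myosin peptide probe, 5 nM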
A number is an active result; – = inactive; · = no result shown. The list is not random: actives were taken first. Their share in the collection is about 3.1%.

SMILES	ERAP1 inh	SIRT5 inh	CFTR F508del cor	Ecoli rRNA inh	S100A4 inh HTS
C[C@@H]1CN([C@@H](C)CO)S(=O)(=O)c2ccc(C#CC(C)(C)O)cc2O[C@H]1CN(C)Cc1ccc(F)cc1	–	17.8	–	–	–
Cc1ccc(C(=O)NCC#N)cc1	–	–	–	–	–
Cc1ccc(OCC(=O)Nc2ccc3c(c2)ncn3C)cc1	–	–	22	–	–
C=CCc1ccc(OCCCOc2ccc(C(=O)O)cc2)c(OC)c1	–	–	–	–	–
Cc1ccsc1C(=O)OCC(=O)Nc1ccc(Cl)cn1	–	–	–	-23	–
O=C(O)C[C@H]1C[C@@H]2c3cc(NC(=O)Nc4ccc(F)cc4)ccc3O[C@@H]2[C@H](CO)O1	–	–	–	–	–
Oc1ccc(C(=S)N2CCN(Cc3ccccc3)CC2)cc1	–	–	–	–	–
CCCNC(=O)C[C@@H]1CC[C@H]2[C@@H](COC[C@H](O)CN2C(=O)C2CCOCC2)O1	–	–	–	–	–
O=C(CCN1CCCCC1)N[C@@H]1C=C[C@H](CC(=O)N2CCC(Cc3ccccc3)CC2)O[C@H]1CO	–	15	–	–	–
Cc1noc(C)c1S(=O)(=O)Nc1ccc2c(c1)C(=O)N([C@H](C)CO)C[C@@H](C)[C@H](CN(C)Cc1ccc(Cl)c(Cl)c1)OCCCC[C@@H](C)O2	–	17.0	–	–	–
CNC[C@H]1Oc2c(NC(=O)c3ccc(-c4nccs4)cc3)cccc2C(=O)N([C@H](C)CO)C[C@@H]1C	–	–	–	–	–
COc1cccc(C#Cc2cnc3c(c2)C(=O)N([C@H](C)CO)C[C@H](C)[C@H](CN(C)C(=O)C2CC2)O3)c1	–	–	–	–	–
O=S(=O)(c1ccccc1)N1CC[C@@H]2[C@H]1c1cc(Br)ccc1N[C@@H]2CO	–	–	–	–	–
CCOC(=O)c1c(-c2ccc(C)cc2)csc1NC(=O)CCN1CC(C)OC(C)C1 (stereo unspecified)	–	20.0	·	–	–
Nn1c(C2CCC2)nc2cc(Cl)ccc2c1=O	–	18	–	–	–
Cn1cc(CCCC(=O)NCc2ccc(F)cc2)c2ccccc21	–	–	–	-36.7	–
C[C@H](CO)N1C[C@H](C)[C@H](CN(C)S(=O)(=O)c2cn(C)cn2)Oc2c(NC(=O)Nc3ccc(F)cc3)cccc2C1=O	–	–	–	–	–
Cc1ccc(CNC(=O)COC(=O)CCC(=O)c2cccs2)cc1	–	19	–	–	–
Clc1ccc(N(CC2CO2)CC2CO2)cc1 (stereo unspecified)	–	–	8.1	–	–
COc1cc(C2c3cc4c(cc3OC(NNC(N)=O)C2C)OCO4)cc(OC)c1OC (stereo unspecified)	–	–	–	–	–
O=C(NC(=S)Nc1ccccc1N1CCOCC1)c1cccs1	–	–	·	-29.0	–
COc1ccc(S(=O)(=O)N(C)C[C@H]2Oc3ccc(NS(=O)(=O)c4ccccc4)cc3CC(=O)N([C@H](C)CO)C[C@@H]2C)cc1	–	17	–	–	–
COC(=O)c1cc(OC)c(OC)cc1NC(=O)c1cc(OC)cc(OC)c1	–	16	–	–	–
CN(C)c1cccc(C(=O)NNC(=S)NC2CC3CCC2C3)c1 (stereo unspecified)	–	–	–	-24	–
CC(C)NC(=O)N1[C@H](CN(C)C(=O)c2ccncc2)[C@@H](c2ccccc2)[C@@H]1CO	–	–	–	–	–
SMILES	ERAP1 inh	SIRT5 inh	CFTR F508del cor	Ecoli rRNA inh	S100A4 inh HTS
COc1cc(/C=C/C(=O)c2ccc3c(c2)OCO3)cc(Cl)c1O	–	–	9.7	–	–
Cc1ccc2nc(SCC(=O)c3ccc(O)cc3O)[nH]c2c1	–	–	–	-22.6	–
C[C@]12c3[nH]c4ccccc4c3CCN1C(=O)C(CC(=O)NCc1ccco1)C[C@@H]2C(=O)N1CCOCC1 (stereo partly specified)	–	–	–	–	–
CCOC(=O)C1CCN(C(=S)Nc2ccccc2)CC1	–	–	–	–	–
O=C(CCC(=O)c1ccc(F)cc1)Nc1cccc(S(=O)(=O)Nc2cccc(Cl)c2)c1	–	–	·	-41	–
CC1=NCCN1S(=O)(=O)c1c(C(C)C)cc(C(C)C)cc1C(C)C	–	27	–	–	–
CCc1ccc(N2CC(C(=O)OCC(=O)Nc3ccccc3C)CC2=O)cc1 (stereo unspecified)	–	–	–	–	–
Cc1ccc2nc(-c3ccccc3)c(Cc3cccc(Cl)c3)n2c1	–	22	–	·	–
CCCNC(=O)C[C@@H]1C[C@@H]2c3cc(NS(=O)(=O)c4cccc(OC)c4)ccc3O[C@@H]2[C@@H](CO)O1	–	–	–	–	–
CSc1ccccc1C(=O)Nc1cc(C)ccc1C	–	–	–	–	–
Cc1noc(C)c1NC(=O)Nc1cccc2c1O[C@H](CN(C)Cc1ccc(C(=O)Nc3ccccc3N)cc1)[C@@H](C)CN([C@@H](C)CO)C2=O	–	22	–	–	–
O=C(O)CSc1nc2ccccc2n1-c1ccccc1	–	–	–	–	–
CCN1CCCC1CNS(=O)(=O)c1cccc(C(F)(F)F)c1 (stereo unspecified)	30.3	–	–	–	–
C[C@@H]1CN([C@H](C)CO)C(=O)c2cc(C#Cc3ccc(F)cc3)cnc2O[C@@H]1CN(C)C(=O)Nc1ccc(F)cc1	–	–	–	–	–
C[C@H]1CN([C@@H](C)CO)C(=O)c2cccc(NC(=O)C3CCCCC3)c2O[C@@H]1CN(C)Cc1ccc(Cl)c(Cl)c1	–	–	–	–	–
COc1ccc(-c2cc(C(=O)N3CCCCCC3)c3ccccc3n2)c(OC)c1	–	–	–	-33.2	–
C[C@@H]1CN([C@H](C)CO)S(=O)(=O)c2ccc(C#CC3CC3)cc2O[C@@H]1CN(C)C(=O)c1cccc(F)c1	–	–	–	–	–
O=C1c2ccccc2C(=O)c2c1cccc2N1CCCC1	–	–	8.0	·	–
CCOc1cccc(C=NNc2ccc(S(=O)(=O)Nc3ccccc3C(=O)O)cc2[N+](=O)[O-])c1O	–	–	–	–	–
